Activity calls are given as the source filed them. The calls are words filed in the database; no cut-off is given here.
Columns and labels:
Plasmodium falciparum [1] = assay: Antimalarial activity against chloroquine-sensitive Plasmodium falciparum 3D7 infected in O+ human erythrocytes by [3H]hypoxanthine incorporation assay; format: functional, organism-based; conditions: 3D7, 3 h
[2] = Selectivity index, ratio of IC50 for neonatal foreskin fibroblasts to IC50 for chloroquine-resistant Plasmodium falciparum Dd2
Plasmodium falciparum [3] = assay: Antimalarial activity against chloroquine-resistant Plasmodium falciparum Dd2 infected in O+ human erythrocytes by [3H]hypoxanthine incorporation assay; format: functional, organism-based
Procedure, shortened: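 Parasites cultured in O+ human erythrocytes in RPMI 1640 with 10% heat-inactivated human serum. Synchronous ring-stage infected cells were set at 0.25% parasitemia and 2.5% hematocrit, and growth was measured by [3H]hypoxanthine incorporation. IC50 was taken against DMSO controls by linear interpolation of inhibition curves. Chloroquine served as the internal control. Triplicate wells, at least four separate occasions.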

[4] = Selectivity index, ratio of IC50 for neonatal foreskin fibroblasts to IC50 for chloroquine-sensitive Plasmodium falciparum 3D7
[5] = Toxicity in neonatal foreskin fibroblasts; format: ADME, cell-based; conditions: Fibroblast
[6] = Selectivity index, ratio of IC50 for human WI38 cells to IC50 for chloroquine-resistant Plasmodium falciparum Dd2
[7] = Toxicity in human WI38 cells; format: cell-based, WI-38
[8] = Selectivity index, ratio of IC50 for human WI38 cells to IC50 for chloroquine-sensitive Plasmodium falciparum 3D7
[9] = Toxicity in breast fibroblasts; format: cell-based; conditions: Fibroblast
[10] = Toxicity in african green monkey Vero cells; format: cell-based; conditions: African green monkey (Chlorocebus sabaeus)
Plasmodium falciparum [11] = assay: Antimalarial activity against chloroquine-sensitive Plasmodium falciparum D6 infected in O+ human erythrocytes by [3H]hypoxanthine incorporation assay; format: functional, organism-based
[12] = Selectivity index, ratio of IC50 for african green monkey (Cercopithecus aethiops) Vero cells to IC50 for chloroquine-resistant Plasmodium falciparum W2; format: toxicity, cell-based; conditions: read-out: Ratio IC50
Plasmodium falciparum [13] = assay: Antimalarial activity against chloroquine-resistant Plasmodium falciparum W2 infected in O+ human erythrocytes by [3H]hypoxanthine incorporation assay; format: functional, organism-based
[14] = Selectivity index, ratio of IC50 for african green monkey (Cercopithecus aethiops) Vero cells to IC50 for chloroquine-sensitive Plasmodium falciparum D6; format: toxicity, cell-based; conditions: read-out: Ratio IC50
Plasmodium falciparum [15] = assay: Antimalarial activity against Plasmodium falciparum infected in O+ human erythrocytes assessed as reduction in parasites at trophozoites stage at 50 nM after 48 hrs by Giemsa staining based microscopy; format: functional, organism-based
Procedure, shortened: (§1)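 Synchronous Dd2-infected erythrocytes at ring (~18 h postinvasion), trophozoite (~26 h) or schizont (~38 h) stage, starting parasitemia 0.2–1.0%, exposed to 50 or 200 nM; DMSO (<0.05%) vehicle controls. Parasitemia counted on Giemsa-stained thin smears over 2–4 days, at least 1,000 erythrocytes by two counters. 48 h means compared by ANOVA; three independent experiments.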

Plasmodium falciparum [16] = assay: Antimalarial activity against Plasmodium falciparum infected in O+ human erythrocytes assessed as reduction in parasites at ring stage at 200 nM after 48 hrs by Giemsa staining based microscopy; format: functional, organism-based; procedure, shortened: as §1
Plasmodium falciparum [17] = assay: Antimalarial activity against Plasmodium falciparum infected in O+ human erythrocytes assessed as reduction in parasites at schizonts stage at 200 nM after 48 hrs by Giemsa staining based microscopy; format: functional, organism-based; procedure, shortened: as §1
Plasmodium falciparum [18] = assay: Antimalarial activity against Plasmodium falciparum infected in O+ human erythrocytes assessed as reduction in parasites at schizonts stage at 50 nM after 48 hrs by Giemsa staining based microscopy; format: functional, organism-based; procedure, shortened: as §1
Plasmodium falciparum [19] = assay: Antimalarial activity against Plasmodium falciparum infected in O+ human erythrocytes assessed as reduction in parasites at trophozoites stage at 200 nM after 48 hrs by Giemsa staining based microscopy; format: functional, organism-based; procedure, shortened: as §1
Plasmodium falciparum [20] = assay: Antimalarial activity against Plasmodium falciparum infected in O+ human erythrocytes assessed as reduction in parasites at ring stage at 50 nM after 48 hrs by Giemsa staining based microscopy; format: functional, organism-based; procedure, shortened: as §1
Plasmodium falciparum [21] = assay: Inhibition of HDAC in Plasmodium falciparum Dd2 infected in O+ human erythrocytes assessed as alteration of histone acetylation at 20 to 500 nM after 3.5 hrs by Westen blot; format: organism-based
Procedure, shortened: (§2)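 Late-trophozoite Dd2-infected erythrocytes (3 x 10^9) treated 3.5 h at 37°C at 20, 100 or 500 nM, DMSO vehicle controls. Saponin lysis, histones acid-extracted in 0.5 M HCl, acetone-precipitated, run on 15% SDS-PAGE (silver stain for loading). Western blot with anti-tetra-acetyl histone H4 antiserum (1:2,000), then HRP anti-rabbit (1:5,000).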

Plasmodium falciparum [22] = assay: Inhibition of HDAC in Plasmodium falciparum Dd2 infected in O+ human erythrocytes assessed as alteration of histone acetylation at 500 nM after 3.5 hrs by Westen blot; format: organism-based; procedure, shortened: as §2
Plasmodium falciparum [23] = assay: Antimalarial activity against Plasmodium falciparum; format: functional, organism-based
Procedure, shortened: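 Dd2 and 3D7 grown in O-positive human erythrocytes, RPMI 1640 with 10% heat-inactivated human serum. Synchronous ring-stage infected cells, 0.25% parasitemia, 2.5% hematocrit; growth read as [3H]hypoxanthine incorporation versus DMSO controls. IC50 taken by linear interpolation of inhibition curves. Chloroquine as internal control; triplicate wells, at least four separate occasions.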

## CC(NC(=O)c1ccccc1/N=C/c1c(O)ccc2ccccc12)c1ccccc1 (stereo not given) [SIRTINOL]
Plasmodium falciparum [1]
  IC50: 12900 nM
[2]
  Ratio IC50: 2.7
Plasmodium falciparum [3]
  IC50: 9100 nM
[4]
  Ratio IC50: 1.9
[5]
  IC50: > 25000 nM

## O=C(CCCCC[C@H](NC(=O)c1ccc(Br)cc1)C(=O)Nc1ccc(-c2ccccc2)cc1)NO
Plasmodium falciparum [1]
  IC50: 22 nM
[2]
  Ratio IC50: 5
Plasmodium falciparum [3]
  IC50: 41 nM
[4]
  Ratio IC50: 9
[5]
  IC50: 190 nM

## CN(C)c1ccc(C(=O)N[C@@H](CSCCCC(=O)NO)C(=O)NC2CCCc3ccccc32)cc1 (stereo not given in full)
[2]
  Ratio IC50: 7
Plasmodium falciparum [3]
  IC50: 305 nM
[5]
  IC50: 2200 nM

## O=C(CCCCC[C@H](NC(=O)OCc1ccccc1)C(=O)Nc1ccc(-c2ccccc2)cc1)NO
Plasmodium falciparum [1]
  IC50: 29 nM
[2]
  Ratio IC50: 21
Plasmodium falciparum [3]
  IC50: 105 nM
[4]
  Ratio IC50: 76
[5]
  IC50: 2200 nM

## Nc1ccccc1NC(=O)c1ccc(CNC(=O)OCc2cccnc2)cc1 [ENTINOSTAT]
[6]
  selectivity ratio: > 2.6
Plasmodium falciparum [1]
  IC50: 8300 nM
[7]
  IC50: > 20000 nM
[8]
  selectivity ratio: > 2.4
[9]
  IC50: 20000 nM
Plasmodium falciparum [3]
  IC50: 7800 nM

## O=C(/C=C\c1ccccc1)N[C@@H](CSCCCC(=O)NO)C(=O)NCc1ccccc1
[2]
  Ratio IC50: 2
Plasmodium falciparum [3]
  IC50: 339 nM
[5]
  IC50: 800 nM

## O=C(CCCCCCC(=O)NO)NO [SUBEROHYDROXAMIC ACID]
[10]
  IC50: > 20000 nM
Plasmodium falciparum [11]
  IC50: 940 nM
[12]
  selectivity ratio: > 21
Plasmodium falciparum [13]
  IC50: 1780 nM
[14]
  selectivity ratio: > 21

## O=C(CCCCC[C@H](NC(=O)c1cc2ccccc2[nH]1)C(=O)Nc1cccc2cccnc12)NO
Plasmodium falciparum [15]
  inhibition: Active
Plasmodium falciparum [1]
  IC50: 13 nM
[2]
  Ratio IC50: 10
Plasmodium falciparum [3]
  IC50: 33 nM
Plasmodium falciparum [16]
  inhibition: Active
Plasmodium falciparum [17]
  inhibition: Active
[4]
  Ratio IC50: 26
Plasmodium falciparum [18]
  inhibition: Active
[5]
  IC50: 337 nM
Plasmodium falciparum [19]
  inhibition: Active
Plasmodium falciparum [20]
  inhibition: Active
Plasmodium falciparum [21]
  inhibition: Active

## CC(/C=C/C(=O)NO)=C\[C@@H](C)C(=O)c1ccc(N(C)C)cc1 [TRICHOSTATIN]
Plasmodium falciparum [1]
  IC50: 11 nM
[2]
  Ratio IC50: 25
Plasmodium falciparum [3]
  IC50: 8 nM
Plasmodium falciparum [16]
  inhibition: Active
Plasmodium falciparum [17]
  inhibition: Active
[4]
  Ratio IC50: 18
[5]
  IC50: 200 nM
Plasmodium falciparum [19]
  inhibition: Active
Plasmodium falciparum [22]
  inhibition: Active

## CN(C)c1ccc(C(=O)N[C@@H](CSCCCC(=O)NO)C(=O)NCc2ccccc2)cc1
[2]
  Ratio IC50: 2
Plasmodium falciparum [3]
  IC50: 169 nM
[5]
  IC50: 350 nM

## CN(C)c1ccc(C(=O)N[C@@H](CSCCCC(=O)NO)C(=O)Nc2ccc(-c3ccccc3)cc2)cc1
[2]
  Ratio IC50: 3
Plasmodium falciparum [3]
  IC50: 128 nM
[5]
  IC50: 320 nM

## O=C(CCCCC[C@H](NC(=O)c1ccc(Br)cc1)C(=O)NCc1ccccc1)NO
Plasmodium falciparum [1]
  IC50: 91 nM
[2]
  Ratio IC50: 17
Plasmodium falciparum [3]
  IC50: 334 nM
[4]
  Ratio IC50: 64
[5]
  IC50: 5860 nM

## CC(C)(C)OC(=O)N[C@@H](CCCCCS)C(=O)NC1CCCC1
Plasmodium falciparum [1]
  IC50: 15200 nM
Plasmodium falciparum [3]
  IC50: 19900 nM

## O=C(CCCCC[C@H](NC(=O)c1cc2ccccc2[nH]1)C(=O)NCc1ccccc1)NO
Plasmodium falciparum [1]
  IC50: 34 nM
[2]
  Ratio IC50: 20
Plasmodium falciparum [3]
  IC50: 63 nM
[4]
  Ratio IC50: 37
[5]
  IC50: 1260 nM

## CN(C)c1ccc(C(=O)N[C@@H](CCCCCC(=O)NO)C(=O)Nc2cccc3cccnc23)cc1
Plasmodium falciparum [1]
  IC50: 19 nM
[2]
  Ratio IC50: 8
Plasmodium falciparum [3]
  IC50: 71 nM
[4]
  Ratio IC50: 30
[5]
  IC50: 570 nM

## CN(C)c1ccc(NC(=O)[C@H](CSCCCC(=O)NO)NC(=O)c2ccc(N(C)C)cc2)cc1
[2]
  Ratio IC50: 12
Plasmodium falciparum [3]
  IC50: 48 nM
[5]
  IC50: 600 nM

## O=C(CCCCCCCC(=O)NO)NO [AZELAIC BIS HYDROXAMIC ACID]
Plasmodium falciparum [23]
  IC50: 3200 nM

## O=C(/C=C/c1ccccc1)N[C@@H](CCCCCC(=O)NO)C(=O)NCc1ccccc1
Plasmodium falciparum [1]
  IC50: 34 nM
[2]
  Ratio IC50: 39
Plasmodium falciparum [3]
  IC50: 102 nM
[4]
  Ratio IC50: 118
[5]
  IC50: 4010 nM

## O=C(/C=C/c1ccccc1)N[C@@H](CCCCCC(=O)NO)C(=O)Nc1cccc2cccnc12
Plasmodium falciparum [15]
  inhibition: Active
Plasmodium falciparum [1]
  IC50: 15 nM
[2]
  Ratio IC50: 32
Plasmodium falciparum [3]
  IC50: 39 nM
Plasmodium falciparum [16]
  inhibition: Active
Plasmodium falciparum [17]
  inhibition: Active
[4]
  Ratio IC50: 83
Plasmodium falciparum [18]
  inhibition: Active
[5]
  IC50: 1240 nM
Plasmodium falciparum [19]
  inhibition: Active
Plasmodium falciparum [20]
  inhibition: Active
Plasmodium falciparum [21]
  inhibition: Active

## O=C(CCCSC[C@H](NC(=O)c1ccc(Br)cc1)C(=O)NCc1ccccc1)NO
[2]
  Ratio IC50: 13
Plasmodium falciparum [3]
  IC50: 125 nM
[5]
  IC50: 830 nM
